According to ChEMBL document CHEMBL4354873, “Rationally Designed Small-Molecule Inhibitors Targeting an Unconventional Pocket on the TLR8 Protein-Protein Interface” (J Med Chem, 2020):
Activity calls are given as the source filed them. The calls are words filed in the database; no cut-off is given here.

Tests used:
Toll-like receptor 8 [1] = target: T1, Toll-like receptor 8 (Homo sapiens, UniProt Q9NR97); test: (§1) Inhibition of human TLR8 expressed in HEK-Blue cells assessed as inhibition of R848-induced NF-kappaB activation measured after 24 hrs by quanti-blue based SEAP reporter gene assay; format: cell-based
T1 sequence (Q9NR97 whole entry): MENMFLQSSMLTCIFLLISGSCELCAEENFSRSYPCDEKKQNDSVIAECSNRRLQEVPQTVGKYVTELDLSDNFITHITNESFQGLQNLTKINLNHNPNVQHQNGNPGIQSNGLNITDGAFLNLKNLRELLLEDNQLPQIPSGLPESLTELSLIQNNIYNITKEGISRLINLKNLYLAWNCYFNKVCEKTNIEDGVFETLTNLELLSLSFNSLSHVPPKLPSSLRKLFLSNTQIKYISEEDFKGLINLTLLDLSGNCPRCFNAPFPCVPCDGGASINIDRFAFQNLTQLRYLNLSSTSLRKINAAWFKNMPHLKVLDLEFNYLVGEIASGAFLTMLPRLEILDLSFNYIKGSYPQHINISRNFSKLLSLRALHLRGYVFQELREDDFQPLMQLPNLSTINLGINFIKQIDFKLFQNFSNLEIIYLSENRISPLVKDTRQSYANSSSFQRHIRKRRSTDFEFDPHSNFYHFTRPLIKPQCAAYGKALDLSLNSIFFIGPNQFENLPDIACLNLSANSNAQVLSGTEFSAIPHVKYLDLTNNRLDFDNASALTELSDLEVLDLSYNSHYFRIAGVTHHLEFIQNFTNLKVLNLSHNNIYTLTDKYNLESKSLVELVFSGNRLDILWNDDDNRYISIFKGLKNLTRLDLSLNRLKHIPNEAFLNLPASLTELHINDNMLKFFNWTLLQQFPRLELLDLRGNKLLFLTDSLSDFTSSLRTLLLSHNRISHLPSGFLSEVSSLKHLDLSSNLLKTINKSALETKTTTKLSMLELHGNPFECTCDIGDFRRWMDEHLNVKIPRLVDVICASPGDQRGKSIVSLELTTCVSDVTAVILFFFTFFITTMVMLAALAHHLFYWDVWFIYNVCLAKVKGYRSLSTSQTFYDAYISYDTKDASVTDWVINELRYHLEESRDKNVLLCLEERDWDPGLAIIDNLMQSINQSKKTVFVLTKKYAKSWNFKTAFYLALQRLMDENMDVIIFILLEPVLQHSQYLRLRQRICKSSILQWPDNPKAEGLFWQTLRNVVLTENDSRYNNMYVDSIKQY

[2] = target: T2, Toll-like receptor 8 (Homo sapiens) (UniProt Q9NR97); test: as §1; format: cell-based
T2 sequence (whole entry): T1 sequence (Q9NR97 whole entry)

[3] = target: T2, Toll-like receptor 8 (Homo sapiens); test: Inhibition of human TLR8 expressed in HEK-Blue cells assessed as inhibition of ssRNA06-induced NF-kappaB activation measured after 24 hrs by quanti-blue based SEAP reporter gene assay; format: cell-based
In short: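 HEK-Blue TLR8 cells, 4 × 10⁴/well, stimulated with ssRNA06 in the presence of varying compound concentrations for 24 h at 37 °C. SEAP read with QUANTI-Blue at 620 nm. Normalized so ligand-treated cells are 100% activation and untreated cells 0%.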

[4] = target: T3, Toll-like receptor 7 (Homo sapiens) (UniProt Q9NYK1); test: Inhibition of human TLR7 expressed in HEK-Blue cells assessed as inhibition of R848-induced NF-kappaB activation at 20 uM measured after 24 hrs by quanti-blue based SEAP reporter gene assay; format: cell-based
T3 sequence (whole entry): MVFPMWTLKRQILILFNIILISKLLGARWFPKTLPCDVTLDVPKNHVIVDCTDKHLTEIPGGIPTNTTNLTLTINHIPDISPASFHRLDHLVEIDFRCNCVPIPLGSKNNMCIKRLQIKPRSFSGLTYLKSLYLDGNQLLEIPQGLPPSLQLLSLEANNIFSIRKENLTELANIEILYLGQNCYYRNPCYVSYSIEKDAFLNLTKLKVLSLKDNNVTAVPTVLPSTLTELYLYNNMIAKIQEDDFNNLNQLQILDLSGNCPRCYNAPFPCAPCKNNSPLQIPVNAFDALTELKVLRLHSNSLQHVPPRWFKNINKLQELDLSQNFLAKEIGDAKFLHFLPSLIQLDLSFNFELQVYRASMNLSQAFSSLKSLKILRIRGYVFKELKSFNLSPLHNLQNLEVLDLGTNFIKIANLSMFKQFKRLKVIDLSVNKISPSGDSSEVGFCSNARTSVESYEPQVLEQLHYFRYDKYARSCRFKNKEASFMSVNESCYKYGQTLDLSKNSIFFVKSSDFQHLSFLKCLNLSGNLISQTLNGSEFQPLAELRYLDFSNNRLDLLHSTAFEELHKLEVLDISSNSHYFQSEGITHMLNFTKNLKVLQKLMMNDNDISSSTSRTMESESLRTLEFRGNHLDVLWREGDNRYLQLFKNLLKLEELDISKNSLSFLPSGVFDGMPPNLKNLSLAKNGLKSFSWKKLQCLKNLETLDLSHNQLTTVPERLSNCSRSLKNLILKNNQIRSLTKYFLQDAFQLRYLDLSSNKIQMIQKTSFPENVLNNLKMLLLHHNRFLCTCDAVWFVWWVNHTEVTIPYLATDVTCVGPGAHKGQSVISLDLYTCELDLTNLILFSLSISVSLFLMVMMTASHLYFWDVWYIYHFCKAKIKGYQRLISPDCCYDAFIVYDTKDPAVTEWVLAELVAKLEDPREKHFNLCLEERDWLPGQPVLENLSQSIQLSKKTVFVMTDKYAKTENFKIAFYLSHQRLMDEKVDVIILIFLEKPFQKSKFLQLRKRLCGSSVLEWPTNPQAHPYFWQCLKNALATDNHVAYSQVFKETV
In short: (§2)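 HEK-Blue SEAP format: 4 × 10⁴ cells/well in DMEM with ligand plus compound, 24 h at 37 °C. Supernatant mixed with QUANTI-Blue up to 1 h, then A620 read. Ligands: Pam3CSK4 100 ng/mL (TLR1/2), Pam2CSK4 100 ng/mL (TLR2/6), poly(I:C) 5 µg/mL (TLR3), LPS 20 ng/mL (TLR4), flagellin 50 ng/mL (TLR5), R848 1 µg/mL (TLR7), R848 2 µg/mL (TLR8), ODN2006 0.5 µM (TLR9). Mean ± s.d.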

[5] = target: Toll-like receptor 3 (Homo sapiens) (UniProt O15455); test: Inhibition of human TLR3 expressed in HEK-Blue cells assessed as inhibition of poly(I/C)-induced NF-kappaB activation at 20 uM measured after 24 hrs by quanti-blue based SEAP reporter gene assay; format: cell-based; in short: as §2
Toll-like receptor 8 [6] = target: T1, Toll-like receptor 8; test: Binding affinity to human TLR8 ectodomain by isothermal titration calorimetry
In short: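 ITC at 298 K in 25 mM MES pH 5.5, 0.20 M NaCl, 5% DMSO. The protein was the human TLR8 ectodomain (residues 27–827). 100 µM compound was titrated into 10 µM hTLR8 as one 0.4 µL injection followed by 18 × 2 µL injections, 120 s apart. Integrated peaks were fitted for Kd.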

[7] = target: T3, Toll-like receptor 7 (Homo sapiens); test: Effect on TLR7-mediated signaling in human PBMC assessed as change in basal TNFalpha secretion up to 20 uM measured after 24 hrs by ELISA

Chain of Toll-like receptor 3 (Homo sapiens) (O15455 whole entry, the tested form may be a part): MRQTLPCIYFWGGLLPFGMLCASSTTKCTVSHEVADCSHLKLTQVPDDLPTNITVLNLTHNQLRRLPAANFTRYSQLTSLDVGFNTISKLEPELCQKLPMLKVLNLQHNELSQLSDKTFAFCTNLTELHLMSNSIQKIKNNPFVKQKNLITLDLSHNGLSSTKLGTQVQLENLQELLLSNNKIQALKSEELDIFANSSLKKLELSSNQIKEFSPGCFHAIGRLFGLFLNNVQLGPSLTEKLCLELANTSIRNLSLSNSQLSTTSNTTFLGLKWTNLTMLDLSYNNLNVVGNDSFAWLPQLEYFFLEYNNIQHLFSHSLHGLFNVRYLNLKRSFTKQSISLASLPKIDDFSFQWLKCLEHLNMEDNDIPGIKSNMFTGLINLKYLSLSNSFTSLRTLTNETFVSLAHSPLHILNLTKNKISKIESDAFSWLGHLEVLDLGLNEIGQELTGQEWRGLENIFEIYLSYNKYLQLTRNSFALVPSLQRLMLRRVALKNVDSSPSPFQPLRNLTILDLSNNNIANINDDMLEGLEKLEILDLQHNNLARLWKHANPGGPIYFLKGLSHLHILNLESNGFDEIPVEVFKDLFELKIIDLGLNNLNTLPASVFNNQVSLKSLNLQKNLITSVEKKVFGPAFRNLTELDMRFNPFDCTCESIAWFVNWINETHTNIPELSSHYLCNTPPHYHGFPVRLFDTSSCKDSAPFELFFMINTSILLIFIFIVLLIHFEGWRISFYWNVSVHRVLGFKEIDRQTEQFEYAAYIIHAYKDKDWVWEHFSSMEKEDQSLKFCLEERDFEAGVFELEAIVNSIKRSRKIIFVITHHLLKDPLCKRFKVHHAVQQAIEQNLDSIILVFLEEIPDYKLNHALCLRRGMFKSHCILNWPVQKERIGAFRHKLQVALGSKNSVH

IC50 (Toll-like receptor 8 [1]): 30 nM | inhibition [2]: Dose-dependent effect | inhibition [3]: Dose-dependent effect | inhibition [4]: inactive | inhibition [5]: inactive | Kd (Toll-like receptor 8 [6]): 225 nM | Activity [7]: inactive
SMILES: CSc1nnc(CCCO)n1-c1cc(C)c(C)c(C)c1
